The values that follow come from ChEMBL document CHEMBL1129987, “Structure-based design of nonpeptidic HIV protease inhibitors: the sulfonamide-substituted cyclooctylpyramones” (J Med Chem, 1997).

Series [1] has as its system Human immunodeficiency virus 1. The series can be described thus: Antiviral activity in HIV-1 infected H9 cells. Type of series: functional. The conditions noted are these: Human immunodeficiency virus 1, H9; read-out: ED50 (the source's name). The method in brief: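 H9 cells infected with HIV-1 IIIB at MOI about 0.005, spun down (200g, 10 min), resuspended at 8 × 10^5 cells/mL in RPMI Complete and mixed with compound; final DMSO 0.1%, triplicate per concentration. After 5 days at 37 °C in 5% CO2, supernatant p24 antigen was measured by ELISA. ED50 is the drug amount that reduces p24 by 50% versus DMSO drug-free controls.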

A short description of series [2]: Median cell culture toxic dose was evaluated against H9 cell line. It is filed as ADME, cell-based. As to conditions: human, H9 cells; read-out: CCTD50.
Series [3] deals with Human immunodeficiency virus type 1 protease (Human immunodeficiency virus 1, UniProt Q72874). Nature of the series: Binding affinity against HIV-1 protease.

pEC50, pKi: −log10 of the molar value. Some results are limits rather than exact numbers.

For orientation: pKi means the Ki on a negative log10 scale, so that one unit is a factor of ten. A low value points to a large Ki. As to `CC(C)C(c1cccc(NS(=O)(=O)c2ccc(Cl)cc2)c1)c1c(O)c2c(oc1=O)CCCCCC2` (stereo not given), in series [1], the pEC50 is less than 5.00. Further, in series [2], the CC50 is greater than 30 µM. In addition, the negative logarithm of the Ki (pKi) in series [3] was 7.74.
For the compound `CCCC(c1cccc(NS(=O)(=O)c2cccc3cccnc23)c1)c1c(O)c2c(oc1=O)CCCCCC2` (stereo not given), the pEC50 in series [1] was less than 5.52. In addition, the CC50 in series [2] was greater than 30 µM. The pKi in series [3] was 8.68.
Turning to `O=c1c2c(oc(O)c1[C@@H](c1cccc(NS(=O)(=O)c3cccc4cccnc34)c1)C1CC1)CCCCCC2`, the pEC50 in series [1] was 5.14. For the same compound, in series [2], the CC50 was greater than 30 µM. Also, the pKi in series [3] is 9.05.
The matching figures for `CCCC(c1cccc(NS(=O)(=O)c2ccc(Cl)cc2)c1)c1c(O)c2c(oc1=O)CCCCCC2` (stereo not given): less than 5.00, greater than 30 µM and 8.40.
In the case of `O=c1c2c(oc(O)c1C(c1cccc(NS(=O)(=O)c3cccc(Cl)c3)c1)C1CC1)CCCCCC2` (stereo not given), the pEC50 in series [1] was 5.49. Besides, the CC50 in series [2] is greater than 30 µM. Besides, in series [3], the negative-log Ki (pKi) is 8.57.
In the case of `O=c1c2c(oc(O)c1C(c1cccc(NS(=O)(=O)c3ccc(F)cc3F)c1)C1CC1)CCCCCC2` (stereo not given), the pEC50 in series [1] was 5.38. The CC50 in series [2] was greater than 30 µM. In addition, in series [3], the pKi is 8.39.
For `N#Cc1ccccc1S(=O)(=O)Nc1cccc(C(c2c(O)oc3c(c2=O)CCCCCC3)C2CC2)c1` (stereo not given) the same measures were less than 5.00, greater than 30 µM and 8.13.
The matching figures for `O=c1c2c(oc(O)c1C(c1cccc(NS(=O)(=O)c3ccccn3)c1)C1CC1)CCCCCC2` (stereo not given): 5.34, greater than 30 µM and 8.66.
The matching figures for `Nc1cccc(S(=O)(=O)Nc2cccc(C(c3c(O)c4c(oc3=O)CCCCCC4)C3CC3)c2)c1` (stereo not given): 5.20, greater than 30 µM and 8.64.
As for `N#Cc1ccc(S(=O)(=O)Nc2cccc(C(c3c(O)oc4c(c3=O)CCCCCC4)C3CC3)c2)nc1` (stereo not given), the pEC50 in series [1] is 6.05. For the same compound, the CC50 in series [2] is greater than 30 µM. Besides, the pKi in series [3] was 9.00.
Regarding `CN(C)c1ccc(S(=O)(=O)Nc2cccc(C(c3c(O)c4c(oc3=O)CCCCCC4)C3CC3)c2)cc1` (stereo not given), the pEC50 in series [1] is 5.06. Moreover, the CC50 in series [2] is greater than 30 µM. This compound also gave a negative logarithm of the Ki (pKi) in series [3] of 8.55.
Consider `CCCCC(c1cccc(NS(=O)(=O)c2ccc(F)cc2)c1)c1c(O)c2c(oc1=O)CCCCCC2` (stereo not given), for which the pEC50 in series [1] is less than 5.00. The CC50 in series [2] was greater than 30 µM. The pKi in series [3] is 8.21.
The matching figures for `O=c1c2c(oc(O)c1C(c1cccc(NS(=O)(=O)c3ccc([N+](=O)[O-])cc3)c1)C1CC1)CCCCCC2` (stereo not given): 5.51, greater than 30 µM and 8.57.
Take `O=c1c2c(oc(O)c1C(c1cccc(NS(=O)(=O)c3ccc(Br)cc3)c1)C1CC1)CCCCCC2` (stereo not given): the pEC50 in series [1] is 5.49. For the same compound, the CC50 in series [2] is greater than 30 µM. In series [3], this compound gave a pKi of 8.68.
On to `CCCC(c1cccc(NS(=O)(=O)c2ccc(C#N)cc2)c1)c1c(O)c2c(oc1=O)CCCCCC2` (stereo not given), for which the pEC50 in series [1] was 5.41. Also, in series [2], the CC50 is greater than 30 µM. Further, the negative-log Ki (pKi) in series [3] was 8.85.
With `Cc1ccc(S(=O)(=O)Nc2cccc(C(c3c(O)c4c(oc3=O)CCCCCC4)C3CC3)c2)cc1` (stereo not given), the pEC50 in series [1] is 5.44. Moreover, the CC50 in series [2] is greater than 30 µM. In addition, the pKi in series [3] is 8.48.
For `O=c1c2c(oc(O)c1C(c1cccc(NS(=O)(=O)c3cccc4ccccc34)c1)C1CC1)CCCCCC2` (stereo not given) the same measures were 5.44, greater than 30 µM and 8.26.
The matching figures for `CC(C)CC(c1cccc(NS(=O)(=O)c2ccc(C#N)cc2)c1)c1c(O)c2c(oc1=O)CCCCCC2` (stereo not given): 5.21, greater than 30 µM and 8.82.
For `CC(C)(C)c1ccc(S(=O)(=O)Nc2cccc(C(c3c(O)c4c(oc3=O)CCCCCC4)C3CC3)c2)cc1` (stereo not given) the same measures were less than 5.00, greater than 30 µM and 7.49.
As for `O=c1c2c(oc(O)c1C(c1cccc(NS(=O)(=O)c3ccc4ccccc4n3)c1)C1CC1)CCCCCC2` (stereo not given), the pEC50 in series [1] was 5.27. Besides, in series [2], the CC50 is greater than 30 µM. Besides, the pKi in series [3] was 9.40.
Take `O=c1c2c(oc(O)c1C(c1cccc(NS(=O)(=O)c3cccc(Br)c3)c1)C1CC1)CCCCCC2` (stereo not given): the pEC50 in series [1] was 5.52. In addition, in series [2], the CC50 is greater than 30 µM. In series [3], this compound gave a negative-log Ki (pKi) of 8.59.
For `O=c1c2c(oc(O)c1C(c1cccc(NS(=O)(=O)c3cccc([N+](=O)[O-])c3)c1)C1CC1)CCCCCC2` (stereo not given) the same measures were 5.38, greater than 30 µM and 8.33.
Regarding `[N-]=[N+]=Nc1ccc(S(=O)(=O)Nc2cccc(C(c3c(O)oc4c(c3=O)CCCCCC4)C3CC3)c2)cc1` (stereo not given), the pEC50 in series [1] was 5.77. Besides, in series [2], the CC50 is greater than 30 µM. In series [3], the negative-log Ki (pKi) was 8.59.
Regarding `O=c1c2c(oc(O)c1C(c1cccc(NS(=O)(=O)c3cccs3)c1)C1CC1)CCCCCC2` (stereo not given), the pEC50 in series [1] was less than 5.00. Further, the CC50 in series [2] is greater than 30 µM. For the same compound, in series [3], the pKi is 8.20.
For `CCC(c1cccc(NS(=O)(=O)c2ccc(Cl)cc2)c1)c1c(O)c2c(oc1=O)CCCCCC2` (stereo not given) the same measures were 5.33, greater than 30 µM and 8.46.
The matching figures for `CC(C)C(c1cccc(NS(=O)(=O)c2ccc(C#N)cc2)c1)c1c(O)c2c(oc1=O)CCCCCC2` (stereo not given): less than 5.00, greater than 30 µM and 8.23.
For `CCCC(c1cccc(NS(=O)(=O)c2ccc(F)cc2)c1)c1c(O)c2c(oc1=O)CCCCCC2` (stereo not given) the same measures were 5.20, greater than 30 µM and 8.68.
For the compound `CCCC(c1cccc(NS(=O)(=O)c2cn(C)cn2)c1)c1c(O)c2c(oc1=O)CCCCCC2` (stereo not given), the pEC50 in series [1] is 5.60. Also, the CC50 in series [2] is greater than 30 µM. This compound also had a negative-log Ki (pKi) in series [3] of 10.00.
Consider `O=c1c2c(oc(O)c1C(c1cccc(NS(=O)(=O)c3ccc(Cl)cc3)c1)C1CC1)CCCCCC2` (stereo not given), for which the pEC50 in series [1] is 5.70. Besides, the CC50 in series [2] is greater than 30 µM. The negative-log Ki (pKi) in series [3] was 8.60.
The matching figures for `O=c1c2c(oc(O)c1C(c1cccc(NS(=O)(=O)c3cccc(C(F)(F)F)c3)c1)C1CC1)CCCCCC2` (stereo not given): 5.42, greater than 30 µM and 8.52.
For `O=C(O)c1cccc(S(=O)(=O)Nc2cccc(C(c3c(O)c4c(oc3=O)CCCCCC4)C3CC3)c2)c1` (stereo not given) the same measures were less than 5.00, greater than 30 µM and 8.35.
As to `O=c1c2c(oc(O)c1C(c1cccc(NS(=O)(=O)c3cnccn3)c1)C1CC1)CCCCCC2` (stereo not given), the pEC50 in series [1] is 5.70. For the same compound, in series [2], the CC50 is greater than 30 µM. This compound also had a pKi in series [3] of 9.70.
For the compound `O=c1c2c(oc(O)c1C(c1cccc(NS(=O)(=O)c3ccc(Cl)c(Cl)c3)c1)C1CC1)CCCCCC2` (stereo not given), the pEC50 in series [1] was 5.47. Further, in series [2], the CC50 was greater than 30 µM. Also, in series [3], the negative-log Ki (pKi) is 8.39.
For `O=C(O)c1ccc(S(=O)(=O)Nc2cccc(C(c3c(O)c4c(oc3=O)CCCCCC4)C3CC3)c2)cc1` (stereo not given) the same measures were less than 5.00, greater than 30 µM and 7.96.
With `N#Cc1cccc(S(=O)(=O)Nc2cccc(C(c3c(O)oc4c(c3=O)CCCCCC4)C3CC3)c2)c1` (stereo not given), the pEC50 in series [1] is less than 5.52. Also, the CC50 in series [2] was greater than 30 µM. In addition, the negative logarithm of the Ki (pKi) in series [3] is 9.22.
